Reference: ChEMBL document CHEMBL5058577, “EUbOPEN Chemogenomics Library 2 (Multiplex)” (2022)

System: U2OS
Assay: Multiplex assay against U2OS
Type: toxicity, cell-based
Details: human
Outline: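 Live cells carried four stains from seeding: Hoechst33342, BioTracker Green Microtubule Cytoskeleton Dye, MitoTracker Red and Annexin V Alexa Fluor 680. They were imaged on a CQ1 microscope at 37°C and 5% CO2 after compound addition. Using CellPathfinder machine-learning gating, cells were split into Hoechst high-intensity objects or normal cells, normal cells into healthy, pyknosed or fragmented nuclei, and pyknosed cells into mitotic or apoptotic; tubulin, mitochondrial-mass and membrane-permeability phenotypes are per cents of healthy-nucleus cells.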

[1] = 12 h, 1 µM, compound concentration 1 uM, replicate 1
[2] = 12 h, 1 µM, compound concentration 1 uM, replicate 2
[3] = 12 h, 10 µM, compound concentration 10 uM, replicate 1
[4] = 12 h, 10 µM, compound concentration 10 uM, replicate 2
[5] = 24 h, 1 µM, compound concentration 1 uM, replicate 1
[6] = 24 h, 1 µM, compound concentration 1 uM, replicate 2
[7] = 24 h, 10 µM, compound concentration 10 uM, replicate 1
[8] = 24 h, 10 µM, compound concentration 10 uM, replicate 2
[9] = 48 h, 1 µM, compound concentration 1 uM, replicate 1
[10] = 48 h, 1 µM, compound concentration 1 uM, replicate 2
[11] = 48 h, 10 µM, compound concentration 10 uM, replicate 1
[12] = 48 h, 10 µM, compound concentration 10 uM, replicate 2

CC[C@H]1OC(=O)[C@H](C)[C@@H](O[C@H]2C[C@@](C)(OC)[C@@H](O)[C@H](C)O2)[C@H](C)[C@@H](O[C@@H]2O[C@H](C)C[C@H](N(C)C)[C@H]2O)[C@@]2(C)CC(C)=C(O2)[C@H](C)[C@@H](O)[C@]1(C)O
Population Apoptotic (%) [1]: 50% | Population Fragmented Nuclei (%) [1]: 19% | Population Healthy Nuclei (%) [1]: 63% | Population Hoechst High Intensity Objects (%) [1]: 3% | Population Membrane Permeable-Phenotype (%) [1]: 33% | Population Mitochondria Different-Phenotype (%) [1]: 23% | Population Mitotic Cells (%) [1]: 50% | Population Normal (%) [1]: 96% | Population Pyknosed Nuclei (%) [1]: 17% | Population Tubulin-Different-Phenotype (%) [1]: 25% | Total Cell Count [1]: 226 | Population Apoptotic (%) [2]: 84% | Population Fragmented Nuclei (%) [2]: 23% | Population Healthy Nuclei (%) [2]: 62% | Population Hoechst High Intensity Objects (%) [2]: 1% | Population Membrane Permeable-Phenotype (%) [2]: 21% | Population Mitochondria Different-Phenotype (%) [2]: 14% | Population Mitotic Cells (%) [2]: 15% | Population Normal (%) [2]: 98% | Population Pyknosed Nuclei (%) [2]: 14% | Population Tubulin-Different-Phenotype (%) [2]: 14% | Total Cell Count [2]: 91 | Population Apoptotic (%) [3]: 65% | Population Fragmented Nuclei (%) [3]: 34% | Population Healthy Nuclei (%) [3]: 40% | Population Hoechst High Intensity Objects (%) [3]: 7% | Population Membrane Permeable-Phenotype (%) [3]: 82% | Population Mitochondria Different-Phenotype (%) [3]: 63% | Population Mitotic Cells (%) [3]: 34% | Population Normal (%) [3]: 92% | Population Pyknosed Nuclei (%) [3]: 25% | Population Tubulin-Different-Phenotype (%) [3]: 89% | Total Cell Count [3]: 223 | Population Apoptotic (%) [4]: 73% | Population Fragmented Nuclei (%) [4]: 21% | Population Healthy Nuclei (%) [4]: 47% | Population Hoechst High Intensity Objects (%) [4]: 4% | Population Membrane Permeable-Phenotype (%) [4]: 72% | Population Mitochondria Different-Phenotype (%) [4]: 81% | Population Mitotic Cells (%) [4]: 26% | Population Normal (%) [4]: 95% | Population Pyknosed Nuclei (%) [4]: 31% | Population Tubulin-Different-Phenotype (%) [4]: 96% | Total Cell Count [4]: 128 | Population Apoptotic (%) [5]: 65% | Population Fragmented Nuclei (%) [5]: 20% | Population Healthy Nuclei (%) [5]: 63% | Population Hoechst High Intensity Objects (%) [5]: 4% | Population Membrane Permeable-Phenotype (%) [5]: 20% | Population Mitochondria Different-Phenotype (%) [5]: 15% | Population Mitotic Cells (%) [5]: 35% | Population Normal (%) [5]: 95% | Population Pyknosed Nuclei (%) [5]: 16% | Population Tubulin-Different-Phenotype (%) [5]: 17% | Total Cell Count [5]: 256 | Population Apoptotic (%) [6]: 72% | Population Fragmented Nuclei (%) [6]: 19% | Population Healthy Nuclei (%) [6]: 64% | Population Hoechst High Intensity Objects (%) [6]: 5% | Population Membrane Permeable-Phenotype (%) [6]: 14% | Population Mitochondria Different-Phenotype (%) [6]: 14% | Population Mitotic Cells (%) [6]: 27% | Population Normal (%) [6]: 94% | Population Tubulin-Different-Phenotype (%) [6]: 10% | Total Cell Count [6]: 115 | Population Apoptotic (%) [7]: 67% | Population Fragmented Nuclei (%) [7]: 33% | Population Healthy Nuclei (%) [7]: 36% | Population Hoechst High Intensity Objects (%) [7]: 5% | Population Membrane Permeable-Phenotype (%) [7]: 56% | Population Mitochondria Different-Phenotype (%) [7]: 65% | Population Mitotic Cells (%) [7]: 32% | Population Normal (%) [7]: 94% | Population Pyknosed Nuclei (%) [7]: 29% | Population Tubulin-Different-Phenotype (%) [7]: 76% | Total Cell Count [7]: 210 | Population Apoptotic (%) [8]: 82% | Population Fragmented Nuclei (%) [8]: 24% | Population Healthy Nuclei (%) [8]: 45% | Population Hoechst High Intensity Objects (%) [8]: 4% | Population Membrane Permeable-Phenotype (%) [8]: 75% | Population Mitochondria Different-Phenotype (%) [8]: 86% | Population Mitotic Cells (%) [8]: 17% | Population Normal (%) [8]: 95% | Population Pyknosed Nuclei (%) [8]: 30% | Population Tubulin-Different-Phenotype (%) [8]: 88% | Total Cell Count [8]: 121 | Population Apoptotic (%) [9]: 67% | Population Fragmented Nuclei (%) [9]: 19% | Population Healthy Nuclei (%) [9]: 54% | Population Hoechst High Intensity Objects (%) [9]: 9% | Population Membrane Permeable-Phenotype (%) [9]: 13% | Population Mitochondria Different-Phenotype (%) [9]: 8% | Population Mitotic Cells (%) [9]: 32% | Population Normal (%) [9]: 91% | Population Pyknosed Nuclei (%) [9]: 26% | Population Tubulin-Different-Phenotype (%) [9]: 11% | Total Cell Count [9]: 300 | Population Apoptotic (%) [10]: 78% | Population Fragmented Nuclei (%) [10]: 32% | Population Healthy Nuclei (%) [10]: 58% | Population Hoechst High Intensity Objects (%) [10]: 2% | Population Membrane Permeable-Phenotype (%) [10]: 12% | Population Mitochondria Different-Phenotype (%) [10]: 12% | Population Mitotic Cells (%) [10]: 21% | Population Normal (%) [10]: 97% | Population Pyknosed Nuclei (%) [10]: 9% | Population Tubulin-Different-Phenotype (%) [10]: 7% | Total Cell Count [10]: 147 | Population Apoptotic (%) [11]: 85% | Population Fragmented Nuclei (%) [11]: 37% | Population Healthy Nuclei (%) [11]: 31% | Population Hoechst High Intensity Objects (%) [11]: 7% | Population Membrane Permeable-Phenotype (%) [11]: 58% | Population Mitochondria Different-Phenotype (%) [11]: 55% | Population Mitotic Cells (%) [11]: 14% | Population Normal (%) [11]: 92% | Population Pyknosed Nuclei (%) [11]: 31% | Population Tubulin-Different-Phenotype (%) [11]: 63% | Total Cell Count [11]: 236 | Population Apoptotic (%) [12]: 83% | Population Fragmented Nuclei (%) [12]: 20% | Population Healthy Nuclei (%) [12]: 42% | Population Hoechst High Intensity Objects (%) [12]: 9% | Population Membrane Permeable-Phenotype (%) [12]: 62% | Population Mitochondria Different-Phenotype (%) [12]: 81% | Population Mitotic Cells (%) [12]: 16% | Population Normal (%) [12]: 90% | Population Pyknosed Nuclei (%) [12]: 36% | Population Tubulin-Different-Phenotype (%) [12]: 88% | Total Cell Count [12]: 112
